Assay results reported in ChEMBL document CHEMBL5038571, “Design and Synthesis of EZH2-Based PROTACs to Degrade the PRC2 Complex for Targeting the Noncatalytic Activity of EZH2” (J Med Chem, 2021).
The source made the active and inactive calls. The calls are words filed in the database; no cut-off is given here.

Key:
[1] = target: T1, Protein cereblon/Histone-lysine N-methyltransferase EZH2 (Homo sapiens) (UniProt Q15910+Q96SW2); assay: PROTAC activity at CRBN E3 ligase/EZH2 in PRC2 complex in human WSUDLCL2 cells assessed as induction of RbAp48 degradation at 1 uM incubated for 48 hrs by Western blot analysis relative to control; assay type: cell-based
In short: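 WSU-DLCL-2 cells treated 48 h (1 μM for the single-concentration screen), lysed; SDS-PAGE, nitrocellulose transfer, 5% milk block, primary antibody 4 °C overnight, chemiluminescence. Bands quantified by densitometry, normalized to GAPDH, expressed relative to DMSO-treated cells; mean ± SD of three independent experiments, t-test.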

[2] = target: T1, Protein cereblon/Histone-lysine N-methyltransferase EZH2 (Homo sapiens); assay: PROTAC activity at CRBN E3 ligase/EZH2 in PRC2 complex in human WSUDLCL2 cells assessed as downregulation of RbAp48 expression at 1 uM pretreated with EPZ6438 for 4 hrs followed by compound addition and measured after 48 hrs by Western blot analysis; assay type: cell-based
In short: (§1)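 WSU-DLCL-2 cells pretreated 4 h with the named inhibitor, then compound added and incubated a further 48 h. EZH2, SUZ12, EED and RbAp48 measured by western blot (nitrocellulose transfer, skim-milk block, primary antibody overnight at 4 °C, chemiluminescent detection).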

[3] = test system: NCI-H1299; assay: Downregulation of CENPK mRNA expression in human NCI-H1299 cells at 10 uM incubated for 48 hrs by qRT-PCR analysis; assay type: functional, cell-based
In short: (§2)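 Cells treated 48 h. Total RNA extracted with Trizol, reverse-transcribed, and SYBR RT-qPCR run: 95 °C 30 s, then 40 cycles of 95 °C 6 s and 60 °C 20 s. mRNA normalized to the DMSO-treated group. Mean SD of three independent experiments, t-test versus DMSO.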

[4] = target: Polycomb protein EED (Homo sapiens) (UniProt O75530); assay: Binding affinity to EED in human WSUDLCL2 cells assessed as thermal stability by measuring shift in temperature at 60 uM pretreated with proteasome inhibitor MG132 for 1 hr followed by compound addition incubated for 2 hrs by cellular thermal shift based Western blot analysis; assay type: cell-based
In short: (§3)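 Cellular thermal shift: cells suspended at 1.5 × 10⁶/mL and pretreated with MG-132 (5 μM, 1 h), then given 60 μM compound for 2 h with a DMSO control. Cells were lysed in RIPA with cocktail for 1 h. Supernatant aliquots were heated 6 min at 45, 48, 51, 54, 57 and 60 °C and centrifuged 15 min. Soluble protein was immunoblotted; bands quantified by densitometry; three independent experiments.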

[5] = target: Polycomb protein SUZ12 (Homo sapiens) (UniProt Q15022); assay: Binding affinity to SUZ12 in human WSUDLCL2 cells assessed as thermal stability by measuring shift in temperature at 60 uM pretreated with proteasome inhibitor MG132 for 1 hr followed by compound addition incubated for 2 hrs by cellular thermal shift based Western blot analysis; assay type: cell-based; in short: as §3
[6] = target: T1, Protein cereblon/Histone-lysine N-methyltransferase EZH2 (Homo sapiens); assay: PROTAC activity at CRBN E3 ligase/EZH2 in PRC2 complex in human WSUDLCL2 cells assessed as induction of EED degradation at 10 uM incubated for 48 hrs by Western blot analysis; assay type: cell-based
[7] = target: T1, Protein cereblon/Histone-lysine N-methyltransferase EZH2 (Homo sapiens); assay: PROTAC activity at CRBN E3 ligase/EZH2 in PRC2 complex in human LNCaP cells assessed as reduction in H3K27me3 level at 1 uM incubated for 48 hrs by Western blot analysis; assay type: cell-based
In short: (§4)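 Cells cultured in DMEM or RPMI 1640 with 10% FBS and 1% penicillin-streptomycin, 37 °C, 5% CO2; exposed to 1 μM compound for 48 h. Lysates run on SDS-PAGE and transferred to nitrocellulose. Blocked 2 h in 5% skim milk, primary antibody overnight at 4 °C, then secondary antibody. Chemiluminescent detection of PRC2 subunits and H3K27me3.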

[8] = target: T1, Protein cereblon/Histone-lysine N-methyltransferase EZH2 (Homo sapiens); assay: PROTAC activity at CRBN E3 ligase/EZH2 in PRC2 complex in human DU-145 cells assessed as induction of EZH2 degradation by measuring reduction in EZH2 protein level at 1 uM incubated for 48 hrs by Western blot analysis; assay type: cell-based
In short: (§5)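 Cancer cell lines exposed to 1 μM compound for 48 h. Lysates immunoblotted (SDS-PAGE, nitrocellulose, 5% milk block, primary antibody overnight at 4 °C) for EZH2, SUZ12, EED, RbAp48 and H3K27me3. Bands quantified by densitometry and normalized to GAPDH.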

[9] = target: T1, Protein cereblon/Histone-lysine N-methyltransferase EZH2 (Homo sapiens); assay: PROTAC activity at CRBN E3 ligase/EZH2 in PRC2 complex in human A2780 cells assessed as reduction in H3K27me3 level at 1 uM incubated for 48 hrs by Western blot analysis; assay type: cell-based; in short: as §5
[10] = target: T1, Protein cereblon/Histone-lysine N-methyltransferase EZH2 (Homo sapiens); assay: PROTAC activity at CRBN E3 ligase/EZH2 in PRC2 complex in human SK-OV-3 cells assessed as reduction in H3K27me3 level at 1 uM incubated for 48 hrs by Western blot analysis; assay type: cell-based; in short: as §4
[11] = target: T1, Protein cereblon/Histone-lysine N-methyltransferase EZH2 (Homo sapiens); assay: PROTAC activity at CRBN E3 ligase/EZH2 in PRC2 complex in human WSUDLCL2 cells assessed as effect on SUZ12 mRNA expression at 1 uM incubated for 48 hrs by RT-qPCR analysis; assay type: cell-based
In short: (§6)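 WSU-DLCL-2 cells treated 48 h with 1 μM compound. Total RNA extracted with Trizol and reverse-transcribed. SYBR qPCR run as 95 °C 30 s, then 40 cycles of 95 °C 6 s and 60 °C 20 s. PRC2 subunit mRNA normalized to the DMSO-treated group; mean SD, t-test.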

[12] = target: T1, Protein cereblon/Histone-lysine N-methyltransferase EZH2 (Homo sapiens); assay: PROTAC activity at CRBN E3 ligase/EZH2 in PRC2 complex in human WSUDLCL2 cells assessed as effect on EED mRNA expression at 1 uM incubated for 48 hrs by RT-qPCR analysis; assay type: cell-based; in short: as §6
[13] = target: T1, Protein cereblon/Histone-lysine N-methyltransferase EZH2 (Homo sapiens); assay: PROTAC activity at CRBN E3 ligase/EZH2 in PRC2 complex in human WSUDLCL2 cells assessed as downregulation of RbAp48 expression at 1 uM pretreated with MG-132 for 4 hrs followed by compound addition and measured after 48 hrs by Western blot analysis; assay type: cell-based; in short: as §1
[14] = target: T1, Protein cereblon/Histone-lysine N-methyltransferase EZH2 (Homo sapiens); assay: PROTAC activity at CRBN E3 ligase/EZH2 in PRC2 complex in human WSUDLCL2 cells assessed as downregulation of EZH2 expression at 1 uM pretreated with EED226 for 4 hrs followed by compound addition and measured after 48 hrs by Western blot analysis; assay type: cell-based; in short: as §1
[15] = test system: MDA-MB-468; assay: Downregulation of ARL6IP mRNA expression in human MDA-MB-468 cells at 10 uM incubated for 48 hrs by qRT-PCR analysis; assay type: functional, cell-based; in short: as §2
[16] = test system: A549; assay: Antiproliferative activity against EZH2-knockdown human A549 cells assessed as inhibition of cell growth at 10 uM treated for 9 days by optical microscopic analysis; assay type: functional, cell-based; details: time 9.0 day
In short: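 Cells seeded at 5 × 10³ per well, grown 24 h, then exposed to compound at 10 μM for 9 days with medium refreshed. Cells were photographed and counted on days 1, 3, 5, 7 and 9. For lines 1-2, EZH2-targeting or control shRNA was induced in the cells. Mean SD of three independent experiments; t-test against control.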

[17] = test system: MDA-MB-468; assay: Downregulation of CENPK mRNA expression in human MDA-MB-468 cells at 10 uM incubated for 48 hrs by qRT-PCR analysis; assay type: functional, cell-based; in short: as §2

T1 sequence (Q15910 whole entry, looked up): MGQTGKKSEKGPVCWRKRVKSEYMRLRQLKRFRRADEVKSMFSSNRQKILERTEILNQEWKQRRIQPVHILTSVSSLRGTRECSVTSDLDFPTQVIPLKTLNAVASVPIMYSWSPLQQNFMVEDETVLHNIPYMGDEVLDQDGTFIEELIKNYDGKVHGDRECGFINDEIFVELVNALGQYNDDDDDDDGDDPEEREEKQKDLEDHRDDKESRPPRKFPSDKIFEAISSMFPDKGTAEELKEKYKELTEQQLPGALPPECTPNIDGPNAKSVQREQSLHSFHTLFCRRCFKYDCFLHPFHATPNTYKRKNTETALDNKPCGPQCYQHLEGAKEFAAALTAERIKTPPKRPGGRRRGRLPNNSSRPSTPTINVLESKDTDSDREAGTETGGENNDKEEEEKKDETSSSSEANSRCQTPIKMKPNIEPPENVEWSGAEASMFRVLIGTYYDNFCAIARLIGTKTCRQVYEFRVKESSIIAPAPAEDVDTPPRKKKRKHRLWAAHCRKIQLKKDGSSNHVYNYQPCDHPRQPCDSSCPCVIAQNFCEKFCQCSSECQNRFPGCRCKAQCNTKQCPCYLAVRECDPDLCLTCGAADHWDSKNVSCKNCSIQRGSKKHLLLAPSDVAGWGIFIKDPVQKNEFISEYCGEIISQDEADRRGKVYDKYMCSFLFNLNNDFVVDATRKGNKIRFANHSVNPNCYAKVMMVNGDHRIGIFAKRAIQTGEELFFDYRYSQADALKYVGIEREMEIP
T1 sequence (Q96SW2 whole entry, looked up): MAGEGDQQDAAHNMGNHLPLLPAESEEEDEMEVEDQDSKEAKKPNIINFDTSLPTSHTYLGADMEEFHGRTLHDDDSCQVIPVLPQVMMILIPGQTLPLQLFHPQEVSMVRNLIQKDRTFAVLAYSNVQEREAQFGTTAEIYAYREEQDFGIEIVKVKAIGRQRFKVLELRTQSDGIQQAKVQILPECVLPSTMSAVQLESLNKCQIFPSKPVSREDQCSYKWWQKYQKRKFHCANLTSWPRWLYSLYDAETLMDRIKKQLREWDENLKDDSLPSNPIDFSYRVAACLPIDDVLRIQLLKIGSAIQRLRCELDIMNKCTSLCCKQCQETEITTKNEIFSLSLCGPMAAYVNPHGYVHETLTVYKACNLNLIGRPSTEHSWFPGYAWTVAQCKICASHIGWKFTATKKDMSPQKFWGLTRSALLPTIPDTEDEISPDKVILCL
Chain of Polycomb protein SUZ12 (Homo sapiens) (Q15022 whole entry): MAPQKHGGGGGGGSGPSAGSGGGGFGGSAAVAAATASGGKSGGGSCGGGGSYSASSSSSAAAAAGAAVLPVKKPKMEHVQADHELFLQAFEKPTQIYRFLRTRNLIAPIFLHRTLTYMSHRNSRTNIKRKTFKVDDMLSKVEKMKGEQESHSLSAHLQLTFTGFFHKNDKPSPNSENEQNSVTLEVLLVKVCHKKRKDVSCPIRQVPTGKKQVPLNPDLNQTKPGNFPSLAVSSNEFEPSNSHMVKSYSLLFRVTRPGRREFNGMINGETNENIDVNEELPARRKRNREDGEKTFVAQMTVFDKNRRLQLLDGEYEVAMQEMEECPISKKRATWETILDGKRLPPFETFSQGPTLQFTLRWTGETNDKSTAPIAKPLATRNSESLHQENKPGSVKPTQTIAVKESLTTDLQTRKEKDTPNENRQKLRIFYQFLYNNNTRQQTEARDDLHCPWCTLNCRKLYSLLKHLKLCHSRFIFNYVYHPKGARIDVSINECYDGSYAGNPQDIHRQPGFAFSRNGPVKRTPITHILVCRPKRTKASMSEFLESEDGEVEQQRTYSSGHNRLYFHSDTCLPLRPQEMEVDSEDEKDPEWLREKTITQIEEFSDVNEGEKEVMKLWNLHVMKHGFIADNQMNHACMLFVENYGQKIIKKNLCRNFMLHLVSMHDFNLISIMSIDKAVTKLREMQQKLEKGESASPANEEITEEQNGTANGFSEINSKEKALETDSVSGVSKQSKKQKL
Chain of Polycomb protein EED (Homo sapiens) (O75530 2-441 limits assumed): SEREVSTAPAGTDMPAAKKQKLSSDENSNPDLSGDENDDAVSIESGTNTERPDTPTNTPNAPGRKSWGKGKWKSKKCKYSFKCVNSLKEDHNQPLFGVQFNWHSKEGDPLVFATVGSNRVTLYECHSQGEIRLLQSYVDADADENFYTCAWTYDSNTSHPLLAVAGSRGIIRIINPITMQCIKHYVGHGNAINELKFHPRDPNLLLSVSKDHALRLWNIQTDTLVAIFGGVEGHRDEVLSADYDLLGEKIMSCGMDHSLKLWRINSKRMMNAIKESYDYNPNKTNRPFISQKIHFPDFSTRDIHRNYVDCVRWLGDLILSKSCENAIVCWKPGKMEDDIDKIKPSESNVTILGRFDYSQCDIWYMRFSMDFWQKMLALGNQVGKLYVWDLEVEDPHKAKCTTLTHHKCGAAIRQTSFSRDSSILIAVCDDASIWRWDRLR

- Activity [1]: 74%
- Activity [2]: inactive
- Activity [4]: inactive
- Activity [5]: inactive
- Activity [6]: inactive
- Activity [7]: Active
- Activity [8]: Active
- Activity [9]: Active
- Activity [10]: Active
- Activity [11]: inactive
- Activity [12]: inactive
- Activity [13]: inactive
- Activity [14]: Active
SMILES: CCN(c1cc(-c2ccc(CN3CCN(CCCCCCCOc4cccc5c4C(=O)N(C4CCC(=O)NC4=O)C5=O)CC3)cc2)cc(C(=O)NCc2c(C)cc(C)[nH]c2=O)c1C)C1CCOCC1 (configuration not stated)
- Activity [3]: Active
- Activity [15]: Active
- Activity [16]: Active
- Activity [17]: Active
